In general, IC50 refers to the midpoint of a concentration-inhibition curve.

These results are taken from ChEMBL document CHEMBL2157904, “Identification of a novel Smoothened antagonist that potently suppresses Hedgehog signaling” (Bioorg Med Chem, 2012).

One experiment relates to U2OS. The experiment in a line: Antagonist activity at chimeric Smo 633 mutant expressed in U2OS cells coexpressing beta arrestin2-GFP assessed as inhibition of intracellular beta arrestin2-GFP aggregate formation at 5 uM after 6 hrs by confocal microscopy. It counts as functional, cell-based. Particulars: Homo sapiens. The method, boiled down:
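Cells exposed to compound at 5 µM for 6 hours. Confocal imaging scored loss of intracellular βarr2-GFP vesicular aggregates.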

Experiment [1] is described as follows: Antiproliferative activity against Shh-stimulated C57BL/6 mouse granule cell precursor after 48 hrs by [3H]thymidine incorporation assay. It counts as functional. The method, boiled down:
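Primary cerebellar granule cell precursors taken from 7-day postnatal C57BL/6 mice. Treated 48 h with Shh plus compound at increasing concentrations, then [3H]-thymidine added for 16 h and incorporation measured. Curve-fit IC50, mean ± SEM, n = 3.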
(Uptake of a labelled nucleoside into DNA is a usual measure of proliferation.)

In experiment [2] the target is Vasopressin V2 receptor (Homo sapiens) (UniProt P30518). The experiment in a line: Antagonist activity at V2R expressed in U2OS cells coexpressing beta arrestin2-GFP assessed as inhibition of D-arginine vasopressin-induced intracellular beta arrestin2-GFP aggregate formation at 5 uM preincubated for 1 hr before agonist treatment measured after 6 hrs of agonist treatment by confocal microscopy. It counts as functional, cell-based.

Another experiment deals with Protein smoothened (Mus musculus, UniProt P56726). The experiment can be described thus: Antagonist activity at Smo in mouse Shh-Light 2 cells assessed as inhibition of Shh-induced Gli1-reporter activity after 2 days by dual-luciferase reporter gene method. It counts as functional, cell-based, Shh Light II. The method, boiled down:
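Shh-LIGHT2 cells (clonal NIH3T3 line with stably integrated Gli-dependent firefly luciferase and constitutive Renilla luciferase) stimulated with purified Sonic Hedgehog at 50 ng/mL, with compound at increasing concentrations. Dual-luciferase read-out. Mean ± SEM.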
A general note: Reporter assays use an easily measured gene product as a stand-in for the process of interest.

For another experiment, the system named is Mus musculus. The experiment in a line: Inhibition of hair regrowth in eight week old C57BL/6 mouse at 0.5 mM topically administered daily on shaved and Nair depilated surface for 2 weeks. It counts as functional, organism-based. Summed up: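 Female C57BL/6 mice aged eight weeks, in telogen, with dorsal skin shaved and then depilated with Nair for 2 min and rinsed. Compound at 0.5 mM in 95% acetone/5% DMSO, 30 µl applied topically to the depilated area daily for two weeks. Vehicle-treated controls. Brief 3% isoflurane anaesthesia during procedures.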

SMILES strings stand for the structures. The source made the active and inactive calls. The rule behind the calls is not given here.

Chain of Vasopressin V2 receptor (Homo sapiens) (P30518 whole entry): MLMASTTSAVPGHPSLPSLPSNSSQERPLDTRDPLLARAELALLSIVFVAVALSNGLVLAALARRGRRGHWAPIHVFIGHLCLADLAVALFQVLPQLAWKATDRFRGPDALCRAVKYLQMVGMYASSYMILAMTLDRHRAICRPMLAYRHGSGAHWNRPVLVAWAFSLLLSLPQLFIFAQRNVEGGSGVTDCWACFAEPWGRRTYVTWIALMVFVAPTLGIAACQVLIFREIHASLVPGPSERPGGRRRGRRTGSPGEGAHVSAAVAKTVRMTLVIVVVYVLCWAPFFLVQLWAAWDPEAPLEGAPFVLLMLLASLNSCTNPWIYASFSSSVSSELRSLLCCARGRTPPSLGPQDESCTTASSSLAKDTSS
Chain of Protein smoothened (P56726 whole entry): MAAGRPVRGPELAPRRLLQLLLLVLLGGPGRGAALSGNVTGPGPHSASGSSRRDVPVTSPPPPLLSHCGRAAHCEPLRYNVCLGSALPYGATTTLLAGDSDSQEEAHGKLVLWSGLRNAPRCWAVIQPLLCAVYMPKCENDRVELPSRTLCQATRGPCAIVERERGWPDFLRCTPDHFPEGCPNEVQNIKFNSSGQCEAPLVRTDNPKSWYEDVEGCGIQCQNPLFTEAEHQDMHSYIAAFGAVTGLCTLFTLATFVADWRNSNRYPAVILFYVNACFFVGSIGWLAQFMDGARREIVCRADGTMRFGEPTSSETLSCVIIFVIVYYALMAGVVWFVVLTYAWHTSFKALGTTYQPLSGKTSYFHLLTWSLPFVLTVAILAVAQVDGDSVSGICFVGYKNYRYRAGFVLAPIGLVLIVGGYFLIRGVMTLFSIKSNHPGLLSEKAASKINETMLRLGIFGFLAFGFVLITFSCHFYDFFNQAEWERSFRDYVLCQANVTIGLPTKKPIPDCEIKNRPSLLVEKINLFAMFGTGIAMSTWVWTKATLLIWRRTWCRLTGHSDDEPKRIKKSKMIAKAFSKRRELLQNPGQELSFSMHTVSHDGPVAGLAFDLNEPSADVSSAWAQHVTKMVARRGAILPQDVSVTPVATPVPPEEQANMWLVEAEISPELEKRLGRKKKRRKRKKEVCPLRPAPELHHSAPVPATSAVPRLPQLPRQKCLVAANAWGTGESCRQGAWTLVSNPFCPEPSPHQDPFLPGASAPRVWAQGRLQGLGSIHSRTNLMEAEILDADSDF

For the compound `CC1=C2C[C@H]3[C@@H](CC=C4C[C@@H](O)CC[C@@]43C)[C@@H]2CC[C@]12O[C@@H]1C[C@H](C)CN[C@H]1[C@H]2C` [CYCLOPAMINE], the inhibition entry in the experiment with U2OS was “Active”. The IC50 in experiment [1] turned out to be 414 nM. For the same compound, the inhibition result in experiment [2] is “inactive”.
In the case of `CCN(C)Cc1ccc(N2CCC(NC(=O)c3cccc(-c4cccnc4)c3)CC2)nc1`, the inhibition result with U2OS was “Active”.
Turning to `CS(=O)(=O)c1ccc(C(=O)Nc2ccc(Cl)c(-c3ccccn3)c2)c(Cl)c1` [VISMODEGIB], the IC50 in experiment [1] is 16.4 nM.
Regarding `O=C(NC1CCN(Cc2ccc(N3CCC(NC(=O)c4cccc(-c5cccnc5)c4)CC3)nc2)CC1)c1cccc(-c2cccnc2)c1`, the IC50 in experiment [1] is 16.6 nM; on Protein smoothened, 2.6 nM. The inhibition entry in experiment [2] is “inactive”. In the experiment with Mus musculus, the inhibition result is “Active”.
